Source: ChEMBL document CHEMBL1129516, “Design, synthesis, and biological activities of cyclic lactam peptide analogues of dynorphine A(1-11)-NH2” (J Med Chem, 1996)

How the values were obtained:
[1] = tested on: Kappa opioid receptor (Cavia porcellus); test: Central (GPB) and Peripheral (GPI) Nervous Systems Selectivity at kappa Opioid Receptor
[2] = Relative binding to mu and kappa opioid receptors (ratio of IC50)
[3] = Relative binding to delta and kappa opioid receptors (ratio of IC50)
Mu-type opioid receptor = Mu-type opioid receptor (Cavia porcellus, UniProt P97266); test: Inhibition of [3H]DAMGO binding to Opioid receptor mu 1 of guinea pig brain membrane homogenates
Sequence of Mu-type opioid receptor (P97266 whole entry): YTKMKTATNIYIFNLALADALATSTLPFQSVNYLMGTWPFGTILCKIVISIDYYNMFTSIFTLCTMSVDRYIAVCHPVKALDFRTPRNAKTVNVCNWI

[4] = molecular target: Kappa-type opioid receptor (Cavia porcellus, UniProt P41144); test: Inhibition of [3H]U-69593 binding to Opioid receptor kappa 1 of plasma membrane homogenates of guinea pig brain; type: cell-free
Sequence of Kappa-type opioid receptor (P41144 whole entry): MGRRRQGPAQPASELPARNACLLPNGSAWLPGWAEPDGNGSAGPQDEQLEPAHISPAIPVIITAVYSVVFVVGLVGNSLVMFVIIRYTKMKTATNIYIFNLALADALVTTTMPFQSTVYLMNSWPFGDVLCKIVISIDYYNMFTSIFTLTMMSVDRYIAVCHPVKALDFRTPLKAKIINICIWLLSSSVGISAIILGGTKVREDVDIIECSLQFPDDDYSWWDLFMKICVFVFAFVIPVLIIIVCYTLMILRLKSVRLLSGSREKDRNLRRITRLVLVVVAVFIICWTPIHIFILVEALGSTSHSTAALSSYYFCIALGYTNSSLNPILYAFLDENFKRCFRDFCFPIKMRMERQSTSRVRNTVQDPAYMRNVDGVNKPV

Cavia porcellus = species: Cavia porcellus; test: Ability to inhibit the electrically evoked contraction of the guinea pig ileum; type: functional, organism-based
Summary of the method: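 Longitudinal muscle-myenteric plexus strips from male Hartley guinea pigs (250-500 g) in 37 °C oxygenated Krebs, 1 g tension, transmural stimulation 0.1 Hz, 0.4-ms supramaximal pulses. At least four tissues; IC50 by Hill equation fit.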

Structure (SMILES) | IC50 (Mu-type opioid receptor) | IC50 [4] | IC50 (Cavia porcellus) | other results
CC[C@H](C)[C@H](NC(=O)[C@H](CCCCN)NC(=O)[C@H](CCCN=C(N)N)NC(=O)[C@H](CC(C)C)NC(=O)[C@H](Cc1ccccc1)NC(=O)[C@H](CC(=O)O)NC(=O)CNC(=O)[C@@H](N)Cc1ccc(O)cc1)C(=O)N[C@@H](CCCN=C(N)N)C(=O)N1CCC[C@@H]1C(=O)N[C@H](CCCCN)C(N)=O | – | – | – | Ratio [1]: 72 Ratio; Selectivity [2]: 7 Ratio; Selectivity [3]: 9.5 Ratio
CC[C@H](C)[C@H](NC(=O)[C@H](CCCNC(=N)N)NC(=O)[C@H](CCCNC(=N)N)NC(=O)[C@H](CCCCN)NC(=O)[C@H](Cc1ccccc1)NC(=O)CNC(=O)CNC(=O)[C@@H](N)Cc1ccc(O)cc1)C(=O)N[C@H](CC(=O)O)C(=O)N1CCC[C@H]1C(=O)N[C@@H](CCCCN)C(N)=O | 555 nM | 17.5 nM | – | –
CC[C@H](C)[C@H](NC(=O)[C@H](CCCNC(=N)N)NC(=O)[C@@H]1CCCCNC(=O)C[C@@H](NC(=O)[C@@H](N)Cc2ccc(O)cc2)C(=O)NCC(=O)N[C@@H](Cc2ccccc2)C(=O)N[C@@H](CC(C)C)C(=O)N1)C(=O)N[C@@H](CCCNC(=N)N)C(=O)N1CCC[C@H]1C(=O)N[C@@H](CCCCN)C(N)=O | 2980 nM | 100 nM | – | –
CC[C@H](C)[C@H](NC(=O)[C@H](CCCNC(=N)N)NC(=O)[C@H](CCCCN)NC(=O)[C@H](CC(C)C)NC(=O)[C@H](Cc1ccccc1)NC(=O)CNC(=O)[C@H](CC(=O)O)NC(=O)[C@@H](N)Cc1ccc(O)cc1)C(=O)N[C@@H](CCCNC(=N)N)C(=O)N1CCC[C@H]1C(=O)N[C@@H](CCCCN)C(N)=O | 0.08 nM | 1.5 nM | – | –
CC[C@H](C)[C@H](NC(=O)[C@H]1CCCCNC(=O)C[C@H](NC(=O)CNC(=O)[C@@H](N)Cc2ccc(O)cc2)C(=O)N[C@H](Cc2ccccc2)C(=O)N[C@@H](CC(C)C)C(=O)N[C@H](CCCN=C(N)N)C(=O)N1)C(=O)N[C@@H](CCCN=C(N)N)C(=O)N1CCC[C@@H]1C(=O)N[C@H](CCCCN)C(N)=O | 310 nM | 4.9 nM | 600 nM | –
CC[C@@H](C)[C@H]1NC(=O)[C@H](CCCNC(=N)N)NC(=O)[C@@H](CCCNC(=N)N)NC(=O)[C@H](NC(=O)[C@@H](Cc2ccccc2)NC(=O)CNC(=O)CNC(=O)[C@H](N)Cc2ccc(O)cc2)CCCCNC(=O)C[C@@H](C(=O)N2CCC[C@H]2C(=O)N[C@H](CCCCN)C(N)=O)NC1=O | 12 nM | 6.6 nM | 2500 nM | –
CC[C@H](C)[C@H](NC(=O)[C@H](CCCN=C(N)N)NC(=O)[C@@H]1CCCCNC(=O)C[C@@H](NC(=O)[C@@H](N)Cc2ccc(O)cc2)C(=O)NCC(=O)N[C@@H](Cc2ccccc2)C(=O)N[C@@H](CC(C)C)C(=O)N1)C(=O)N[C@@H](CCCN=C(N)N)C(=O)N1CCC[C@H]1C(=O)N[C@@H](CCCCN)C(N)=O | – | – | 16000 nM | –
CC[C@H](C)[C@H](NC(=O)[C@H](CCCN=C(N)N)NC(=O)[C@@H]1CCCCNC(=O)C[C@@H](NC(=O)[C@@H](N)Cc2ccc(O)cc2)C(=O)NCC(=O)N[C@H](Cc2ccccc2)C(=O)N[C@@H](CC(C)C)C(=O)N1)C(=O)N[C@@H](CCCN=C(N)N)C(=O)N1CCC[C@@H]1C(=O)N[C@H](CCCCN)C(N)=O | – | – | – | Ratio [1]: 160 Ratio; Selectivity [2]: 29.8 Ratio; Selectivity [3]: 9.1 Ratio
CC[C@H](C)[C@H](NC(=O)[C@H](CCCN=C(N)N)NC(=O)[C@@H]1CCCCNC(=O)C[C@H](NC(=O)[C@@H](N)Cc2ccc(O)cc2)C(=O)NCC(=O)N[C@H](Cc2ccccc2)C(=O)N[C@@H](CC(C)C)C(=O)N1)C(=O)N[C@@H](CCCN=C(N)N)C(=O)N1CCC[C@@H]1C(=O)N[C@H](CCCCN)C(N)=O | – | – | – | Ratio [1]: 5.6 Ratio; Selectivity [2]: 0.03 Ratio; Selectivity [3]: 0.11 Ratio
CC[C@H](C)[C@H](NC(=O)[C@H](CCCN=C(N)N)NC(=O)[C@@H]1CCCCNC(=O)C[C@H](NC(=O)[C@@H](N)Cc2ccc(O)cc2)C(=O)NCC(=O)N[C@@H](Cc2ccccc2)C(=O)N[C@@H](CC(C)C)C(=O)N1)C(=O)N[C@@H](CCCN=C(N)N)C(=O)N1CCC[C@H]1C(=O)N[C@@H](CCCCN)C(N)=O | – | – | 610 nM | –
CC[C@H](C)[C@H](NC(=O)[C@H]1CCCCNC(=O)C[C@@H](NC(=O)CNC(=O)[C@@H](N)Cc2ccc(O)cc2)C(=O)N[C@H](Cc2ccccc2)C(=O)N[C@@H](CC(C)C)C(=O)N[C@H](CCCN=C(N)N)C(=O)N1)C(=O)N[C@@H](CCCN=C(N)N)C(=O)N1CCC[C@@H]1C(=O)N[C@H](CCCCN)C(N)=O | 740 nM | 25 nM | 1500 nM | –
CC[C@H](C)[C@H](NC(=O)[C@H](CCCCN)NC(=O)[C@H](CCCN=C(N)N)NC(=O)[C@H](CC(C)C)NC(=O)[C@H](Cc1ccccc1)NC(=O)[C@H](CC(=O)O)NC(=O)CNC(=O)[C@@H](N)Cc1ccc(O)cc1)C(=O)N[C@@H](CCCN=C(N)N)C(=O)N1CCC[C@H]1C(=O)N[C@@H](CCCCN)C(N)=O | – | – | 13300 nM | –
CC[C@H](C)[C@H](NC(=O)[C@H](CCCCN)NC(=O)[C@H](CCCN=C(N)N)NC(=O)[C@H](CC(C)C)NC(=O)[C@H](Cc1ccccc1)NC(=O)[C@@H](CC(=O)O)NC(=O)CNC(=O)[C@@H](N)Cc1ccc(O)cc1)C(=O)N[C@@H](CCCN=C(N)N)C(=O)N1CCC[C@H]1C(=O)N[C@@H](CCCCN)C(N)=O | – | – | 4900 nM | –
CC[C@H](C)[C@H](NC(=O)[C@H](CCCCN)NC(=O)[C@H](CCCNC(=N)N)NC(=O)[C@H](CC(C)C)NC(=O)[C@H](Cc1ccccc1)NC(=O)[C@@H](CC(=O)O)NC(=O)CNC(=O)[C@@H](N)Cc1ccc(O)cc1)C(=O)N[C@@H](CCCNC(=N)N)C(=O)N1CCC[C@H]1C(=O)N[C@@H](CCCCN)C(N)=O | 660 nM | 47 nM | – | –
CC[C@H](C)[C@H](NC(=O)[C@H](CCCCN)NC(=O)[C@H](CCCNC(=N)N)NC(=O)[C@H](CC(C)C)NC(=O)[C@H](Cc1ccccc1)NC(=O)[C@H](CC(=O)O)NC(=O)CNC(=O)[C@@H](N)Cc1ccc(O)cc1)C(=O)N[C@@H](CCCNC(=N)N)C(=O)N1CCC[C@H]1C(=O)N[C@@H](CCCCN)C(N)=O | 1320 nM | 190 nM | – | –
CC[C@H](C)[C@H](NC(=O)[C@H](CCCN=C(N)N)NC(=O)[C@H](CCCN=C(N)N)NC(=O)[C@H](CCCCN)NC(=O)[C@H](Cc1ccccc1)NC(=O)CNC(=O)CNC(=O)[C@@H](N)Cc1ccc(O)cc1)C(=O)N[C@@H](CC(=O)O)C(=O)N1CCC[C@H]1C(=O)N[C@@H](CCCCN)C(N)=O | 400 nM | 35 nM | – | –
CC[C@H](C)[C@H](NC(=O)[C@H](CCCCN)NC(=O)[C@H](CCCN=C(N)N)NC(=O)[C@H](CC(C)C)NC(=O)[C@H](Cc1ccccc1)NC(=O)[C@@H](CC(=O)O)NC(=O)CNC(=O)[C@@H](N)Cc1ccc(O)cc1)C(=O)N[C@@H](CCCN=C(N)N)C(=O)N1CCC[C@@H]1C(=O)N[C@H](CCCCN)C(N)=O | – | – | – | Ratio [1]: 110 Ratio; Selectivity [2]: 14 Ratio; Selectivity [3]: 19 Ratio
CC[C@H](C)[C@H](NC(=O)[C@H](CCCNC(=N)N)NC(=O)[C@@H]1CCCCNC(=O)C[C@H](NC(=O)[C@@H](N)Cc2ccc(O)cc2)C(=O)NCC(=O)N[C@@H](Cc2ccccc2)C(=O)N[C@@H](CC(C)C)C(=O)N1)C(=O)N[C@@H](CCCNC(=N)N)C(=O)N1CCC[C@H]1C(=O)N[C@@H](CCCCN)C(N)=O | 3.4 nM | 110 nM | – | –
CC[C@H](C)[C@H](NC(=O)[C@H](CCCN=C(N)N)NC(=O)[C@H](CCCN=C(N)N)NC(=O)[C@H](CCCCN)NC(=O)[C@H](Cc1ccccc1)NC(=O)CNC(=O)CNC(=O)[C@@H](N)Cc1ccc(O)cc1)C(=O)N[C@H](CC(=O)O)C(=O)N1CCC[C@H]1C(=O)N[C@@H](CCCCN)C(N)=O | – | – | 4160 nM | –
CC[C@H](C)[C@H](NC(=O)[C@H](CCCN=C(N)N)NC(=O)[C@H](CCCCN)NC(=O)[C@H](CC(C)C)NC(=O)[C@H](Cc1ccccc1)NC(=O)CNC(=O)[C@H](CC(=O)O)NC(=O)[C@@H](N)Cc1ccc(O)cc1)C(=O)N[C@@H](CCCN=C(N)N)C(=O)N1CCC[C@H]1C(=O)N[C@@H](CCCCN)C(N)=O | – | – | 14.2 nM | –
CC[C@@H](C)[C@H]1NC(=O)[C@H](CCCN=C(N)N)NC(=O)[C@@H](CCCN=C(N)N)NC(=O)[C@H](NC(=O)[C@@H](Cc2ccccc2)NC(=O)CNC(=O)CNC(=O)[C@H](N)Cc2ccc(O)cc2)CCCCNC(=O)C[C@H](C(=O)N2CCC[C@H]2C(=O)N[C@H](CCCCN)C(N)=O)NC1=O | 120 nM | 100 nM | 9300 nM | –
